Compounds with a hit are over-represented: about 3.7% of the library has one in this group of screens.
KCNQ1 inh: inhibitors of human KCNQ1 channel, primary screen, cell-based, thallium flux, high-throughput | Potassium voltage-gated channel subfamily KQT member 1 (Homo sapiens), P51787 | CHO-K1 KCNQ1, FluxOR thallium flux fluorescence; active compounds read high | B-score at 10 µM | 310,000 compounds, 1.3% hits;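 active = compounds whose thallium flux B-score, printed positive for inhibition, exceeds three library SD while starting fluorescence stays within three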;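 note: channel opened by potassium depolarization with thallium stimulus after 20 min compound exposure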
Target sequence (P51787 whole entry, looked up): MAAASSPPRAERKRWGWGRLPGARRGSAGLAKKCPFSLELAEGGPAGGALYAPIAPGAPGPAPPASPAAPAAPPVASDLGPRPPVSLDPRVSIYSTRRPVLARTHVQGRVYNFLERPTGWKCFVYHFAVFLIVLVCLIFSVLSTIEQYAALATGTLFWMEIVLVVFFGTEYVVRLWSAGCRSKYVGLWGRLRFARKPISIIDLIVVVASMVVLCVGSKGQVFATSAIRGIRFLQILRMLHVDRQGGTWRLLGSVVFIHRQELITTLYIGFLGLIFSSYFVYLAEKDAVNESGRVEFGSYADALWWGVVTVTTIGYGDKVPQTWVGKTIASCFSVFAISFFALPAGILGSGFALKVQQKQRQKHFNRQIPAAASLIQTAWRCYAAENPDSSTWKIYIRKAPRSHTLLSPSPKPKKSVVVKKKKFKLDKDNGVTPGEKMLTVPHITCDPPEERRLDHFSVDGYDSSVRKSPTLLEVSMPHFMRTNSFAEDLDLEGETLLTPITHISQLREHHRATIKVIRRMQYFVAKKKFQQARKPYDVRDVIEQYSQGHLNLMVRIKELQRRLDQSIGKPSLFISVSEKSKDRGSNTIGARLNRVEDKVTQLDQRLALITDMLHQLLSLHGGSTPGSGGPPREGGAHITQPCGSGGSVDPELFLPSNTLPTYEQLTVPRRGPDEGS
hERG protect: hERG rescue from dofetilide block, primary screen, cell-based, CHO-hERG, FluxOR thallium flux, dofetilide IC70. Voltage-gated inwardly rectifying potassium channel KCNH2 (Homo sapiens), Q12809. dofetilide IC70 present. activation (rescue from dofetilide block), less the hit threshold, % at 10 µM. 310,000 compounds, 0.51% hits. AID 1511, 2009;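 active = activation above the mean of controls blocked by dofetilide plus 5 SD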;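 note: thallium influx through hERG after potassium depolarization seen as dye fluorescence rise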
Kir21 inh: inhibitors of mouse Kir2.1 inward-rectifier potassium channel; Inward rectifier potassium channel 2 (Mus musculus), P35561; HEK293-Kir2.1, FluxOR thallium flux fluorescence; active compounds read low; B-score at 10 µM; 310,000 compounds, 0.85% hits; AID 1672, 2009;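 active = fluorescence ratio B-score at or below minus 3 SD of library scores, with starting-brightness B-score within 2 SD, cut at about -4.2 in these data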;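 note: channel flux triggered by added potassium and thallium sulfate stimulus; B-score of peak minus minimum fluorescence over baseline after thallium stimulus; more negative B-score means stronger Kir2.1 block with less thallium influx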
KCNK9 inh: KCNK9 potassium channel inhibitors, primary screen, HEK293 cells, thallium flux. FluxOR thallium flux fluorescence; active compounds read low. AID 488922, 2010. B-score at 10 µM. Potassium channel subfamily K member 9 (Homo sapiens), Q9NPC2. 310,000 compounds, 1.2% hits;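 active = ratio B-score over 3 SD below the library mean, with starting fluorescence within 5 SD of its mean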;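 note: negative B-score means less thallium flux so channel inhibition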
KCNQ1 pot: potentiators or activators of KCNQ1 channel, primary screen, cell-based, thallium flux, high-throughput. AID 2648, 2010. Potassium voltage-gated channel subfamily KQT member 1 (Homo sapiens), P51787. B-score at 10 µM. CHO-K1 KCNQ1, thallium flux FluxOR fluorescence; active compounds read high. 310,000 compounds, 0.35% hits;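 active = fluorescence ratio B-score, a plate-corrected score, at least three library SD, with initial intensity B-score within 5 SD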
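assay system = KCNQ1-transfected CHO-K1 cells | medium = assay buffer with matched DMSO | probe or stimulus = depolarizing K+/Tl+ stimulus, K2SO4 and Tl2SO4 each 12.5 mM in 5x stock | dosing = single dose | incubation = dye 90 min, compound 20 min, room temperature | detection = kinetic FluxOR fluorescence, 10 s baseline plus 110 s post-stimulus | evaluation = ratio B score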
KCNK3 block: human KCNK3 channel inhibitors, primary screen, CHO cells, FluxOR thallium flux, B-score | Potassium channel subfamily K member 3 (Homo sapiens), O14649 | FluxOR fluorescence; active compounds read low | 340,000 compounds, 0.84% hits | B-score at 10 µM;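 active = B-score under library mean minus 4 SD, starting fluorescence ratio at most library mean plus 5 SD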;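 note: more negative B-score means stronger inhibition of thallium flux through KCNK3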
KCNK9 inh conf: KCNK9 potassium channel inhibitors, confirmation, HEK293 cells, thallium flux, duplicate | FluxOR thallium flux fluorescence | shares compounds with KCNK9 inh | inhibition, % at 10 µM | 4,900 compounds, 43% hits;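 active = thallium signal inhibited by more than 5 SD of the compound-free buffer control wells, on both duplicate plates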;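 note: 0% = assay buffer control wells without compound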
Kir21 sel: mouse Kir2.1 channel inhibition, confirmation, selectivity assay for KCNK9 modulator project, cell-based, HEK293, thallium flux; shares compounds with KCNK9 inh; Kir2.1 cells, FluxOR thallium flux fluorescence; inhibition, % at 10 µM; 4,900 compounds, 4% hits; AID 492993, 2010;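 active = thallium signal drop more than 5 SD beyond the mean of the no-compound control wells, seen in both duplicate plates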;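 note: signal is fluorescence rise after thallium addition divided by baseline fluorescence; plate controls were assay buffer only for no effect and full block by chlorpromazine control for full effect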
HEK293 Tl ctr: thallium flux in non-induced HEK293 cells, confirmation, counter-screen for KCNK9 inhibitor project, cell-based, second counter screen, non-induced KCNK9-HEK293; FluxOR thallium flux; inhibition, % at 10 µM; AID 492997, 2010; 4,900 compounds, 40% hits; shares compounds with KCNK9 inh;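 active = thallium signal drop beyond 5 SD of the untreated control mean, on both duplicate plates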;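 note: plate controls were buffer only IC0 wells for no effect and SID17386958 at its maximal inhibitory level for full effect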
An asterisk follows results filed as active; i = inactive; . = no result shown.

SMILES	KCNQ1 inh	hERG protect	Kir21 inh	KCNK9 inh	KCNQ1 pot	KCNK3 block	KCNK9 inh conf	Kir21 sel	HEK293 Tl ctr
Oc1c(Cl)cc(Cl)cc1/C=N/Nc1ncc(Br)cn1	i	-11	0.42	i	i	i	.	.	.
CCOc1ccccc1NC(=O)Nc1ccc(CC#N)cc1	i	-11	0.69	i	i	i	.	.	.
CC1(C)CC(=O)C2=C(C1)NC(SCC(=O)Nc1ccccc1)=C(C#N)C2c1ccco1 (stereo not drawn)	i	-6	1.5	i	i	i	.	.	.
Cc1cccn2cc(COc3ccc(-c4ccccc4)cc3)nc12	i	-9	0.51	i	i	i	.	.	.
CCn1c(C)c(C(C)=O)c(N2CCCCC2)nc1=S	i	-9	0.83	i	i	i	.	.	.
CCCCOn1c(C)c(C(=O)OCC)c2c3no[n+]([O-])c3ccc21	i	-1	1.2	i	i	i	.	.	.
CCCOc1cccc(NC(=O)c2c(-c3ccccc3)noc2C)c1	i	-7	-1.4	i	i	i	.	.	.
CCC(C)n1c(SCc2ccc([N+](=O)[O-])cc2)nc2ccsc2c1=O (stereo not drawn)	i	-8	-2.4	-13*	i	i	69%*	i	44%*
O=C(c1ccc(S(=O)(=O)Nc2ccccc2)cc1)N1CCCCCCC1	i	-6	1.9	i	i	i	.	.	.
CCCC(=O)NC(Nc1cc(C(F)(F)F)ccc1Cl)C(Cl)(Cl)Cl (stereo not drawn)	i	-14	-2.3	i	i	i	.	.	.
CCN(CC)S(=O)(=O)c1cccc(NC(=O)CN2C(=O)NC3(CCC(C)CC3)C2=O)c1 (stereo not drawn)	.	.	.	.	.	i	.	.	.
Fc1ccccc1COc1ccc(-c2nnn(Cc3ccccc3F)n2)cc1	i	-6	-0.1	i	i	i	i	i	i
O=C(OCc1cc(=O)n2cc(Br)ccc2n1)c1ccc(Cl)c(S(=O)(=O)NCc2ccccc2)c1	i	-9	1.7	-11*	i	i	i	i	i
COC(=O)c1cn(CCOc2ccccc2OC)c2ccccc12	i	-11	-3.1	i	i	i	.	.	.
CC1(C)C(c2ccccc2)=NC(c2ccccc2)N1O (stereo not drawn)	i	-9	-2.1	i	i	i	.	.	.
Cc1ccccc1OCc1nc2ccccc2c(=O)n1/N=C/c1cccc([N+](=O)[O-])c1	i	-9	2.7	-8.8*	i	i	i	i	i
CC1CN(c2cc(-c3ccccc3)c3ccccc3n2)CC(C)O1 (stereo not drawn)	i	-7	-1.1	i	i	i	i	i	i
CC(C)OCCCn1c(=NC(=O)c2cccs2)c(C#N)cc2c(=O)n3ccccc3nc21	i	-11	0.15	-8.5*	i	i	26%*	i	33%*
Clc1ccc(N(CC2CO2)CC2CO2)cc1 (stereo not drawn)	.	.	.	.	.	i	.	.	.
COc1ccc(/C=N/Nc2cc(N3CCCC3)nc(N3CCCC3)n2)cc1	8*	-22	-1.8	i	i	i	i	i	i
Cn1c(N)c(C(=O)CSc2nnc(Cc3cccs3)n2C2CC2)c(=O)n(C)c1=O	.	.	.	.	.	i	.	.	.
COCCN1Cc2cccc(C(=O)Nc3ccc(-c4nc5ccccc5[nH]4)cc3)c2C1=O	i	-6	0.04	i	i	i	.	.	.
CCOc1ccccc1Nc1ccnc2cc(Cl)ccc12	i	-12	0.48	i	i	i	.	.	.
Cc1c(CN2CCN(CC(C)C)C(CCO)C2)[nH]c2ccc(Cl)cc12 (stereo not drawn)	i	-3	0.48	i	i	i	.	.	.
CCOc1ccc(-n2c(SCC(=O)Nc3ccc4c(c3)OCO4)nc3ccccc3c2=O)cc1	i	-7	-1	i	i	i	.	.	.
SMILES	KCNQ1 inh	hERG protect	Kir21 inh	KCNK9 inh	KCNQ1 pot	KCNK3 block	KCNK9 inh conf	Kir21 sel	HEK293 Tl ctr
COC(=O)C1CCN(c2nc3ccccc3nc2C(C#N)C(=O)NCCc2ccccc2)CC1 (stereo not drawn)	i	-18	0.76	i	i	i	.	.	.
CCN1C(=O)/C(=C\c2ccc(-c3ccc([N+](=O)[O-])cc3OC)o2)SC1=Nc1cccc(C(=O)O)c1	i	-2	1.3	i	i	i	i	i	i
O=C(CSc1ncc(C(F)(F)F)cc1Cl)N1CCN(S(=O)(=O)c2ccc3ccccc3c2)CC1	i	-13	1.3	i	i	i	i	i	i
COc1ccc(C(=O)NC2CCCc3c2cnn3-c2cc(F)cc(F)c2)c(OC)c1OC (stereo not drawn)	i	-18	0.7	i	i	i	.	.	.
O=C(COc1ccc(Cl)cc1Br)NC(=O)NC1CCCC1	.	.	.	.	.	i	.	.	.
COc1ccc(NS(=O)(=O)c2ccc3nc(COc4cccc5ccccc45)[nH]c3c2)cc1	i	-17	0.17	i	i	i	i	i	i
Cc1cc(C)c(C(=O)C(C)OC(=O)c2ccc(Cl)nc2)cc1C (stereo not drawn)	i	-9	0.44	i	i	i	i	i	i
COc1ccc(CNC(=O)C(C)OC(=O)c2cccs2)cc1 (stereo not drawn)	i	-6	1.5	i	i	i	.	.	.
COc1ccc2cc(C(=O)C3CCCN(C(=O)c4cnn(C(C)C)c4)C3)ccc2c1 (stereo not drawn)	i	-9	-0.95	i	i	i	i	i	i
CCCCCC(=O)N1CCCC(c2nc(-c3ccc(OC)cc3)no2)C1 (stereo not drawn)	i	-13	-1.1	i	i	i	i	i	i

Compound activity (PubChem)
